Reference: ChEMBL document CHEMBL1139436, “Quantitative structure-activity relationship of sesquiterpene lactones as inhibitors of the transcription factor NF-kappaB” (J Med Chem, 2004)

Key:
[1] = target: T1, Nuclear factor NF-kappa-B complex (Homo sapiens) (UniProt Q00653+P19838+Q04206); assay: (§1) Concentration required for complete inhibition of Nuclear factor kappa B DNA binding; type: protein-complex assay
Outline: (§2)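 Jurkat T cells (RPMI 1640, 10% FCS, penicillin/streptomycin) pretreated 1 h with sesquiterpene lactone, first at 10, 20, 50, 100 μM, then 1–5 μM or 200–300 μM as needed. Stimulated 1 h with 200 U/mL TNF-α. Total extracts (Totex high-salt buffer) analysed by EMSA with ³²P-labeled NF-κB oligonucleotide, 25 min at room temperature. IC100 is the lowest tested level fully blocking binding; intermediate values assigned the higher level. Each experiment reproduced at least once.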

[2] = target: T1, Nuclear factor NF-kappa-B complex (Homo sapiens); assay: as §1; type: protein-complex assay; design: unit not given here; outline: as §2

T1 sequence (P19838 whole entry, looked up): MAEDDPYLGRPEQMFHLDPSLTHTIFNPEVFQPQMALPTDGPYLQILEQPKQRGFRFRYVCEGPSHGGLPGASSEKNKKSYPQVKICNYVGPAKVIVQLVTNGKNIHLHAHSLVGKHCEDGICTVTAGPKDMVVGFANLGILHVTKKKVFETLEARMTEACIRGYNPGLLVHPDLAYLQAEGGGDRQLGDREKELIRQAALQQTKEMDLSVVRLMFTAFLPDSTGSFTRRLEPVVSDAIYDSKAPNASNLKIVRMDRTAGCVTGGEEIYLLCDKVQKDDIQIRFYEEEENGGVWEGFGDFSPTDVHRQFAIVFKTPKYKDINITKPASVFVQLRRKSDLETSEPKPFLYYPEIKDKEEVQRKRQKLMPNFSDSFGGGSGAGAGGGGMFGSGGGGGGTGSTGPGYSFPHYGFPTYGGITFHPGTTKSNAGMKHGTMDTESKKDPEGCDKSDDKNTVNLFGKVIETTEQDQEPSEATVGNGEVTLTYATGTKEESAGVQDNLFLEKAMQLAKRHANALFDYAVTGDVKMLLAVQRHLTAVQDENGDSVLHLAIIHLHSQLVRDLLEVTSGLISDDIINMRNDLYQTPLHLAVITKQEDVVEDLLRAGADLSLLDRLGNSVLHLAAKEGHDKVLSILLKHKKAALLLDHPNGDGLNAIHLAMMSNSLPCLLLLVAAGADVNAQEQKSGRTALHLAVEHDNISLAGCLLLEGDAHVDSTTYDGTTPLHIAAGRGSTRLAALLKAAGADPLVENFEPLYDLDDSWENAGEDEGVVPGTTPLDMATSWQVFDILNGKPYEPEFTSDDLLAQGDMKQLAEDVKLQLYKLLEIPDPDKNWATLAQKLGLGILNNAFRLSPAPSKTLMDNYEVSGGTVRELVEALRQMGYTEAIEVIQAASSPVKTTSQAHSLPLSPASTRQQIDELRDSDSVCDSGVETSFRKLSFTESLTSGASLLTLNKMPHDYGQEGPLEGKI
T1 sequence (Q00653 whole entry, looked up): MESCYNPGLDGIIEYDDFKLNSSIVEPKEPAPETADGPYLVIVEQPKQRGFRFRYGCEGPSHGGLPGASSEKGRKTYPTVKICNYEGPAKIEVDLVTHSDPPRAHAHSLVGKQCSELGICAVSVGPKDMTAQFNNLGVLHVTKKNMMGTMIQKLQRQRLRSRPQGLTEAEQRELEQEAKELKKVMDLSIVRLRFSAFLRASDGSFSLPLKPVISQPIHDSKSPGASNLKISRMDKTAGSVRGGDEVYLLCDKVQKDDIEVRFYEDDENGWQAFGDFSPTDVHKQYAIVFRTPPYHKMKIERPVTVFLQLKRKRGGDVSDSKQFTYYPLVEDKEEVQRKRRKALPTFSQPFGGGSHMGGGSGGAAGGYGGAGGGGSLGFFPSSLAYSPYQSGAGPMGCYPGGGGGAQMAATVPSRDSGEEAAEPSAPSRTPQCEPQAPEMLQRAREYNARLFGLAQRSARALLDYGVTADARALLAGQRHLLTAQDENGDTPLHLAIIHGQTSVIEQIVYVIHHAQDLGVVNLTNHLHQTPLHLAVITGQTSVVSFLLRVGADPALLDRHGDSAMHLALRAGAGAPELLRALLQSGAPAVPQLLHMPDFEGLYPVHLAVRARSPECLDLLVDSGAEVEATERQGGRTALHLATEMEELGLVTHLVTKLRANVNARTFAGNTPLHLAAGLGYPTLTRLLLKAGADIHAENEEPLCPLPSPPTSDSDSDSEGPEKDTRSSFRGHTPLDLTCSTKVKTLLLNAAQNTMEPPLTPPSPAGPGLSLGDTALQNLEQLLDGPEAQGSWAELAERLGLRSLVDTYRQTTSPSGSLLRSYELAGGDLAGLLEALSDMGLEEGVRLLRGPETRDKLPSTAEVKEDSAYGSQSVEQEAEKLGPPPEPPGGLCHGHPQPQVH
T1 sequence (Q04206 whole entry, looked up): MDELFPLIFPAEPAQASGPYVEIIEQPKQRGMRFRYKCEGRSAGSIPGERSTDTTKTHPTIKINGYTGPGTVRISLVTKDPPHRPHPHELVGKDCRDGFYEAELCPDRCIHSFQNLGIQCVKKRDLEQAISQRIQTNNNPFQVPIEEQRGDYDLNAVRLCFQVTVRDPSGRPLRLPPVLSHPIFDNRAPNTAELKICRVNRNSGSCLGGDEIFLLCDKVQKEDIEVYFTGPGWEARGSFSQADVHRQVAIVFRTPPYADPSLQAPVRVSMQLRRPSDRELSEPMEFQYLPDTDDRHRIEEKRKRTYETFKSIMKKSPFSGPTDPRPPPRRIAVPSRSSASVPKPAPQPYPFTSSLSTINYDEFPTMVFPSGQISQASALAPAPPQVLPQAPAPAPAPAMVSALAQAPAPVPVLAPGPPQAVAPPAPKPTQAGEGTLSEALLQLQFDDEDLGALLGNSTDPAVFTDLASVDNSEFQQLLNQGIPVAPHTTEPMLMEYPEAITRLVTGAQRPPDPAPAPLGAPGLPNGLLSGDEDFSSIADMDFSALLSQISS

**Q.** What does the source list for C=C1C(=O)O[C@@H]2/C=C(/C)[C@H](OC(C)=O)C/C=C(/C)CC[C@@H]12?
**A.** IC100 [1]: 50 µM; pIC100 [2]: -1.69

**Q.** For C=C1C(=O)O[C@H]2[C@H]1[C@H](OC(=O)[C@@]1(C)O[C@H]1C)[C@@H](OC(C)=O)/C(C(=O)OC)=C\CC[C@@]1(C)O[C@@H]21, which IC100 [1] is on record?
**A.** Its IC100 is 10 µM.

**Q.** Which results are given for C=C1C(=O)O[C@H]2C[C@H](C)C3=CC(=O)[C@H](C)C3C[C@H]12 (stereo partly drawn)?
**A.** IC100 [1]: 20 µM; pIC100 [2]: -1.3

**Q.** How did the IC100 [1] turn out when C=C1C(=O)O[C@H]2CC(=C)[C@H](O)CC/C(C)=C/[C@@H](O)[C@H]12 was run?
**A.** The IC100 was 50 µM.

**Q.** How did the IC100 [1] turn out when C=C(C)C(=O)O[C@@H]1/C=C(/C=O)CCC[C@@]2(CO2)[C@H](O)[C@H]2OC(=O)C(=C)[C@@H]21 was run?
**A.** The IC100 was 5 µM.

**Q.** And the pIC100 [2]?
**A.** The pIC100 was -0.69.

**Q.** With C=C1C(=O)O[C@@H]2C[C@@]3(C)[C@H](O)CC=C(COC(=O)C(C)C)[C@@H]3C[C@H]12 as the compound, how does the IC100 [1] read?
**A.** The IC100 was 50 µM.

**Q.** What does the source list for C=C1C(=O)O[C@@H]2/C=C(/CO)C3=CC(=O)[C@@](C)(C[C@H](OC(=O)/C(C)=C/C)[C@@H]12)O3?
**A.** IC100 [1]: 5 µM; pIC100 [2]: -0.69

**Q.** Which results are given for C=C1C(=O)O[C@@H]2/C=C(/C)C3=CC(=O)[C@@](C)(C[C@@H](OC(=O)/C(C)=C\C)[C@@H]12)O3?
**A.** IC100 [1]: 5 µM; pIC100 [2]: -0.39

**Q.** C=C(C)C(=O)O[C@H]1[C@H]2C(=C)C(=O)O[C@@H]2[C@H]2O[C@]2(C)CC/C=C(/C=O)[C@@H]1O was tested. Which IC100 [1] did it give?
**A.** Its IC100 is 10 µM.

**Q.** What about the pIC100 [2] of the same compound?
**A.** Its pIC100 is -1.

**Q.** C=C1C(=O)O[C@]23C[C@H]1CCC(COC(C)=O)=C2C(=O)C=C3C was tested. Which IC100 [1] did it give?
**A.** Its IC100 is 100 µM.

**Q.** With C=C1C(=O)O[C@@H]2[C@H]3C(C)=CC[C@@H](O)[C@]3(C)CC[C@@H]12 as the compound, how does the IC100 [1] read?
**A.** Its IC100 is 100 µM.

**Q.** Which results are given for C=C1C(=O)O[C@@H]2/C=C(/COC(=O)C(C)C)CC/C=C(/CO)[C@H](O)C[C@@H]12?
**A.** IC100 [1]: 100 µM; pIC100 [2]: -2

**Q.** For C=C1C(=O)O[C@H]2C/C(CO)=C\CC/C(COC(=O)C(C)CC)=C\C[C@H]12 (stereo partly drawn), which IC100 [1] is on record?
**A.** The IC100 was 50 µM.

**Q.** What about the pIC100 [2] of the same compound?
**A.** The pIC100 was -1.69.

**Q.** With C=C1C(=O)C[C@H]2C(=C)C(=O)O[C@@H]2/C=C(/COC(=O)C(C)C)CC[C@@H]1OC as the compound, how does the IC100 [1] read?
**A.** Its IC100 is 25 µM.

**Q.** What about the pIC100 [2] of the same compound?
**A.** Its pIC100 is -1.09.

**Q.** How did the IC100 [1] turn out when C=C1C(=O)O[C@@H]2/C=C(/C)[C@]3(O)O[C@@](C)(C[C@@H]3OC)C[C@@H](OC(=O)C(C)C)[C@@H]12 was run?
**A.** Its IC100 is 200 µM.

**Q.** And the pIC100 [2]?
**A.** Its pIC100 is -2.3.

**Q.** For C=C1C(=O)OC2C[C@@H](C)[C@@H]3C=CC(=O)[C@@]3(C)[C@H](O)[C@H]12 (single isomer, unassigned), which IC100 [1] is on record?
**A.** Its IC100 is 20 µM.

**Q.** With C=C1C(=O)O[C@@H]2[C@H]3C(CO)=CC(=O)C3=C(C)CC[C@@H]12 as the compound, how does the IC100 [1] read?
**A.** Its IC100 is 50 µM.

**Q.** What about the pIC100 [2] of the same compound?
**A.** The pIC100 was -1.69.

**Q.** C=C(C)C(=O)O[C@H]1C/C(C)=C/C(=O)/C=C(/C)[C@H](O)[C@H]2OC(=O)C(=C)[C@@H]21 was tested. Which IC100 [1] did it give?
**A.** Its IC100 is 10 µM.

**Q.** And the pIC100 [2]?
**A.** Its pIC100 is -1.

**Q.** Which results are given for C=C1C(=O)O[C@@H]2/C=C(/COC(=O)CC(C)C)CC/C=C(/CO)C(=O)C[C@@H]12 (stereo in doubt; 5)?
**A.** IC100 [1]: 12.5 µM; pIC100 [2]: -1.09

**Q.** How did the IC100 [1] turn out when C=C1C(=O)C[C@H]2C(=C)C(=O)O[C@@H]2/C=C(/COC(=O)CC(C)C)CC[C@H]1OC was run?
**A.** The IC100 was 12.5 µM.

**Q.** And the pIC100 [2]?
**A.** Its pIC100 is -1.09.

**Q.** For C=C(C)C(=O)O[C@@H]1C=C(C=O)CCCC(=C)[C@H](O)[C@H]2OC(=O)C(=C)[C@@H]21, which IC100 [1] is on record?
**A.** Its IC100 is 10 µM.

**Q.** What about the pIC100 [2] of the same compound?
**A.** The pIC100 was -1.

**Q.** How did the IC100 [1] turn out when CC(=O)O[C@H]1[C@@H]2[C@H](C)C(=O)O[C@@H]2C[C@@H](C)[C@@H]2C=CC(=O)[C@]21C was run?
**A.** Its IC100 is 200 µM.

**Q.** C=C1C[C@@H]2OC(=O)C(=C)[C@H]2[C@H](O)/C=C(\C)CCC1=O was tested. Which IC100 [1] did it give?
**A.** Its IC100 is 50 µM.

**Q.** And the pIC100 [2]?
**A.** The pIC100 was -1.69.

**Q.** Which IC100 [1] does the source give for C=C1C(=O)O[C@@H]2C[C@@]3(C)[C@H](O)CC[C@](O)(COC(=O)C(C)C)[C@@H]3C[C@H]12 here?
**A.** The IC100 was 200 µM.

**Q.** Which results are given for C=C(C)C(=O)O[C@H]1[C@H]2C(=C)C(=O)O[C@@H]2[C@@H](O)C(=C)CC/C=C(/C=O)[C@@H]1OC(C)=O?
**A.** IC100 [1]: 10 µM; pIC100 [2]: -1

**Q.** Which results are given for C=C1C(=O)C=C2[C@H]1C[C@@H]1C(=C)C(=O)O[C@@H]1C[C@@H]2C?
**A.** IC100 [1]: 10 µM; pIC100 [2]: -1

**Q.** With C=C1C(=O)O[C@@H]2[C@H]3C(C)=CC(=O)C3=C(C)CC[C@@H]12 as the compound, how does the IC100 [1] read?
**A.** Its IC100 is 50 µM.

**Q.** Which IC100 [1] does the source give for C=C(C)C(=O)O[C@H]1[C@@H]2[C@H](C)C(=O)O[C@@H]2C[C@@H](C)[C@@H]2C=CC(=O)[C@]21C here?
**A.** Its IC100 is 100 µM.

**Q.** With C=C1C(=O)O[C@@H]2[C@@H]3[C@@](C)(CC[C@@H]12)[C@@H](O)C[C@H]1O[C@@]31C as the compound, how does the IC100 [1] read?
**A.** Its IC100 is 200 µM.

**Q.** Which IC100 [1] does the source give for C/C=C(\C)C(=O)O[C@H]1[C@@H]2[C@H](C)C(=O)O[C@@H]2C[C@@H](C)[C@@H]2C=CC(=O)[C@]21C here?
**A.** Its IC100 is 100 µM.

**Q.** For C=C1C(=O)O[C@@H]2C[C@@]3(C)[C@H](O)CC[C@@](O)(COC(=O)C(C)C)[C@@H]3C[C@H]12, which IC100 [1] is on record?
**A.** The IC100 was 200 µM.

**Q.** Which IC100 [1] does the source give for C=C1[C@@H]2[C@H]3OC(=O)C(=C)[C@@H]3CCC(=C)[C@@H]2C[C@@H]1OC(C)=O here?
**A.** Its IC100 is 100 µM.

**Q.** With C=C1C(=O)OC2[C@H]3O[C@]3(C)CC/C=C(/C)CC[C@@H]12 (stereo partly drawn) as the compound, how does the IC100 [1] read?
**A.** The IC100 was 20 µM.

**Q.** For C=C1C(=O)O[C@@H]2[C@H]3C(C)=CC[C@H](O)[C@]3(C)CC[C@@H]12, which IC100 [1] is on record?
**A.** Its IC100 is 300 µM.

**Q.** C=C1C(=O)O[C@@H]2C[C@@H](C)[C@@H]3C=CC(=O)[C@@]3(C)[C@@H](O)[C@H]12 was tested. Which IC100 [1] did it give?
**A.** Its IC100 is 10 µM.
